Source: PubChem BioAssay
CHRM1 PAM = potentiates human M1 receptor response to acetylcholine | hit rate 0.088% among 360,000 | CHO-K1 hM1, Fluo-8 calcium fluorescence, ACh EC20; 0% = ACh EC20, 100% = maximal ACh | AID 588819 | activation, % at 3 µM | P11229; in the data active = activation above about 19%, passing the limit was not always enough
Target sequence (P11229 whole entry, looked up): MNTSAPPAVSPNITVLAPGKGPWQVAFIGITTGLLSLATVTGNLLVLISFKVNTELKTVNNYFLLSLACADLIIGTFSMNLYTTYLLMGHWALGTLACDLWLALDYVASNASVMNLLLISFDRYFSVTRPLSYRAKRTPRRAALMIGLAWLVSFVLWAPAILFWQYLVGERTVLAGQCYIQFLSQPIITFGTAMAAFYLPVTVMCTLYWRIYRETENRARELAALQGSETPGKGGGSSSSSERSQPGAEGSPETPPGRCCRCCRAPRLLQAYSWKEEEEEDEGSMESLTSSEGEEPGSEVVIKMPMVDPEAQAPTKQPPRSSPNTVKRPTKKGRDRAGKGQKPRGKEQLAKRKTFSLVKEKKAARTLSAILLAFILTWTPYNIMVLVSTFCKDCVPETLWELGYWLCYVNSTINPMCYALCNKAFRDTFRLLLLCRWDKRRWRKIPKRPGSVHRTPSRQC
M1 antag = human CHRM1 antagonism | P11229 | CHO-K1 hM1, Fluo-8 calcium fluorescence, ACh EC80 antagonist | inhibition, % at 3 µM | hit rate 1.3% among 360,000;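 active = percent inhibition above its own plate's cutoff, namely the mean of that plate's compound wells plus 3 SD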;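 note: peak over basal fluorescence ratio during 140 s after agonist addition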
M1 ag = agonists of human M1 muscarinic receptor; P11229; CHO-K1 hM1, Fluo-8 calcium fluorescence, agonist mode; 0% DMSO, 100% acetylcholine EC100; activation, % at 3 µM; hit rate 0.33% among 360,000; AID 588814;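 active = activation above the run's mean compound activation plus 3 SD, cut at about 16% in these data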;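 note: peak over basal fluorescence ratio within a 140 s kinetic read after compound addition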
M5 ag = agonists of human muscarinic M5 receptor (CHRM5). hit rate 0.19% among 360,000. AID 624037. P08912. activation, % at 3 µM. CHO-K1 hM5 cells, Fluo-8 calcium fluorescence; 0% DMSO wells, 100% maximal acetylcholine response;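 active = activation above the run's mean over test compounds plus 3 SD, cut at about 23% in these data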;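 note: signal is peak over basal fluorescence ratio across the kinetic read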
CHRM5 PAM = CHRM5 positive allosteric modulation; hit rate 0.3% among 360,000; CHO-K1 hM5, Fluo-8 calcium, ACh EC20 PAM; 0% = ACh EC20, 100% = ACh EC100; activation, % at 3 µM; P08912;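 active = activation above the run cutoff, the mean activation of all test compounds plus 3 SD, cut at about 18% in these data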
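Probe or stimulus: acetylcholine, EC20 level; Assay system: human M5 receptor in CHO-K1 cells; Schedule: compound preincubation 140 s before EC20 acetylcholine addition; Technique: intracellular calcium via Fluo-8 fluorescence; Dosing: single-point, 3 µM nominal; Read-out basis: percent activation from peak-over-basal fluorescence ratio, scaled EC20-to-EC100 acetylcholine; Repeats: one well per compound, no replicates.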
M5 antag = blocks acetylcholine activation of human M5 receptor; P08912; CHO-hM5 cells, Fluo-8 calcium fluorescence, ACh EC80; inhibition, % at 3 µM; hit rate 0.59% among 360,000;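 active = inhibition above a per-plate cutoff, the mean of that plate's test compounds plus 3 SD, cut at about 27% in these data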
A number is an active result; 0 = inactive; - = no result given; ! = not confirmed by another sample. An excerpt weighted towards active compounds, which were near 2.1% of everything screened.

SMILES	CHRM1 PAM	M1 antag	M1 ag	M5 ag	CHRM5 PAM	M5 antag
Cc1ccccc1CCN1CCCC(CN(C)C(=O)C(=O)c2ccco2)C1 (configuration not stated)	0	0	0	0	0	0
Cn1nc(C2CC2)cc1NC(=O)C1(C)CCN1C(=O)Cc1ccc(-c2ccccc2)cc1 (configuration not stated)	0	30	0	0	0	0
COc1ccc(-n2c(SC)nc3sc4c(c3c2=O)CCN(C)C4)cc1	0	70.5	0	0	0	0
CCN(CC(=O)Nc1ccc(OC)cc1)C(=O)Cc1ccsc1	27.2	0	0	0	0	0
Cc1ccc(NC(=O)c2ccc(CSc3nnc(C)s3)cc2)cc1	0	0	0	0	0	0
COC(=O)c1cc(S(=O)(=O)Nc2ccc(C)cn2)c[nH]1	0	0	0	0	0	27
CCN=C(NCC)SC1CC(=O)N(c2ccc(F)cc2)C1=O (configuration not stated)	0	35	0	0	0	0
COc1ccc(C(=O)N2CCCC(CCC(=O)NCc3ccc(F)c(F)c3)C2)o1 (configuration not stated)	0	0	0	0	0	0
O=C(c1ccc2c(c1)OCO2)C1CCCN(Cc2c(F)ccc(F)c2F)C1 (configuration not stated)	0	88	0	0	0	0
CC[C@H](C)[C@H](NS(=O)(=O)c1ccc(C)cc1)C(=O)N1CCC(C(=O)N[C@H](C(=O)O)C(C)C)CC1	0	0	0	0	19.7	0
CC(C)c1ccc(-c2nnc(SCC(=O)NC3CC3)n2C)cc1	0	0	0	0	30	0
Cc1ccc(S(=O)(=O)NC(C)C(=O)N2CCOCCOCCOCC2)cc1 (configuration not stated)	0	0	0	0	0	0
CCN1CCN(c2ccc(S(=O)(=O)N3CCOCC3)cc2NC(=O)c2cc(F)c(F)c(F)c2F)CC1	0	0	0	0	0	0
CCC(C#CCN1CCOCC1)(CC)OCCC#N	0	0	0	0	0	0
Cc1ccc(S(=O)(=O)N/N=C/c2ccc(C(=O)O)cc2)cc1	0	0	0	0	0	0
CCOC(=O)Nc1ccc2c(c1)N(C(=O)OCCN(C)C)c1ccccc1CC2	0	31!	0	0	0	0
Cc1cc(C(=O)Nc2ccccc2N2CCOCC2)c(C)o1	0	0	0	0	0	0
CCOC(=O)c1oc2ccc(Br)cc2c1COC(=O)C1=COCCO1	0	57	0	0	0	0
CCN(CC)CCNC(=O)c1ccc(NC(=O)c2ccccc2-c2ccc(C(F)(F)F)cc2)cc1	0	101.1	0	0	0	80.8
CCOC(=O)c1nn(-c2ccc3c(c2)CCN3C(C)=O)cc1O	0	0	0	0	0	0
Cc1cccc(N(CC(=O)N2CCCC2)S(C)(=O)=O)c1	0	0	0	0	0	0
Cc1c(-c2cccs2)[n+](=O)c2c(n1[O-])CCCCC2	0	0	0	0	0	0
CCCCCCN1Cc2ccccc2C1	0	0	0	0	0	0
COc1ccc(-c2nc(C(=O)O)cs2)cc1OC	0	0	0	0	26	0
COc1ccc(NC(=O)CSc2nc3sc4c(c3c(=O)n2-c2ccc(OC)cc2)CCN(C)C4)cc1	0	0	0	0	0	0
SMILES	CHRM1 PAM	M1 antag	M1 ag	M5 ag	CHRM5 PAM	M5 antag
Cc1nc2ccccc2cc1OCc1ccccc1	0	18	0	0	0	0
COc1ccc(N(CC(=O)N2CCc3ccccc32)S(=O)(=O)c2c(C)nn(C)c2C)cc1	0	0	0	0	0	0
Cc1cc(N2CCCCC2)nc(NCc2ccccc2)n1	0	0	21	33	0	0
COC(=O)c1ccc(NC(=O)Cn2nc(-c3ccncc3)nc2SCC(=O)Nc2nccs2)cc1	0	32.8	0	0	0	0
COC(=O)c1ccc(N)cc1O	0	0	0	0	22	0
O=C(NN1C(=O)/C(=C/c2cccnc2)SC1=S)C(c1ccccc1)c1ccccc1	0	0	0	0	0	0
CCCCc1c(-c2ccc(OC)c(OC)c2)ncn1CCc1ccccc1OC	-	-	-	0	0	0
Cc1cc(C)nc(SCc2nc3nc(C)cc(C)n3c2Br)n1	0	0	0	0	0	0
C[C@H](CO)N1C[C@H](C)[C@@H](CN(C)S(=O)(=O)c2cccs2)Oc2ccc(NC(=O)CCC(F)(F)F)cc2C1=O	0	57	0	0	0	0
CN(C)C(CNc1ncnc2sccc12)c1ccccc1 (configuration not stated)	0	47	0	0	0	0
COc1ccc([N+](=O)[O-])cc1N(CC(=O)NCCC1=CCCCC1)S(C)(=O)=O	0	0	0	0	0	0
CC1(C)CC(=O)C2=C(C1)OC(N)=C(C#N)C2c1cc2c(cc1[N+](=O)[O-])OCO2 (configuration not stated)	0	38	0	0	0	0
CCc1ccc(NC(=O)Nc2ccc3c(c2)N(C)C(=O)CS3)cc1	0	0	0	0	0	0
CC(C)Nc1nc(NC2CCCC2)nc(N2CCOCC2)n1	0	0	0	0	0	0
Cc1ccc2c(c1)N(C(=O)CSc1nncn1C)C(C)(C)c1ssc(=S)c1-2	0	41.5	0	0	0	0
CCCc1cc(C(F)(F)F)c(C#N)c(=O)[nH]1	0	0	0	0	0	0
Nc1nc(-c2ccccn2)nc(N)c1Cc1c(F)cccc1Cl	0	0	0	0	18.7	0
Cc1cnc(NC(=O)CSc2ncc(-c3ccccc3)n2Cc2ccco2)s1	0	0	21	26	0	0
COc1ccc2[nH]c(=O)c(CN(CCO)S(=O)(=O)c3c(C)ccc4nsnc34)cc2c1	0	0	0	0	0	0
COCCNc1nc(NCc2cccs2)nc2ccsc12	0	91	93	96	0	81
COc1ccc(Cn2cc(F)c(=O)n(C)c2=O)cc1[N+](=O)[O-]	0	0	0	0	18	0
O=C(O)c1cccc(S(=O)(=O)Nc2ccccc2N2CCOCC2)c1	0	54	0	0	0	0
O=[N+]([O-])c1cccc(/C=N/Nc2nnc(-c3ccccc3)c(-c3ccccc3)n2)c1	0	0	0	0	0	0
O=C(CSc1ncc(-c2ccc(F)cc2)n1Cc1ccco1)Nc1nccs1	0	0	0	0	0	0
